By mortality is commonly meant the percentage killed.

Consider 2 molecules from ChEMBL document CHEMBL3414437, “Synthesis of CDDO-amino acid-nitric oxide donor trihybrids as potential antitumor agents against both drug-sensitive and drug-resistant colon cancer” (J Med Chem, 2015).

Active and inactive are the calls of the source. No cut-off for these calls is given here.

Series [1] deals with HCT-8. The series is described as follows: Antiproliferative activity against 5-FU resistant human HCT8 cells assessed as inhibition of cell proliferation at 0.25 uM dosed 1 hr after NO scavenger carboxy-PTIO treatment and measured after 24 hrs by MTT assay. Type of series: functional.
Series [2] relates to HCT-8. The series is described as follows: Antiproliferative activity against human HCT8 cells assessed as inhibition of cell proliferation at 0.125 to 0.5 uM incubated for 72 hrs after 24 hrs of pre-treatment with 0.75 uM and 1 .5 uM pepT1 substrate Gly-Sar by MTT assay. The format is functional, cell-based. The procedure, abridged: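 Cells pretreated with or without Gly-Sar (0.75 or 1.5 µM) for 24 h, then given a range of compound concentrations for 72 h. Proliferation inhibition measured by MTT.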
On the technique in general: Formazan colour is commonly taken as a measure of viable cells.

Series [3] relates to HCT-8. Description: Induction of nitric oxide release in 5-FU resistant human HCT8 cells at 150 uM incubated for 150 mins after 150 mins of pre-treatment with 0.75 uM to 192 uM pepT1 substrate Gly-Sar by Griess assay. Type of series: functional, cell-based. In outline: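 Cells pretreated with Gly-Sar (0.75–192 µM, nine levels) for 150 min, then given compound at 150 µM for 150 min. Intracellular nitrite in lysates measured with Griess reagent (10 min, 37 °C, 540 nm) against a sodium nitrite standard curve. Mean ± SD of three experiments.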
(In general: The Griess reaction detects nitrite, a stable product of nitric oxide.)

In series [4] the test system is HCT-8. The series is described as follows: Inhibition of HIF-1alpha protein expression in human HCT8 cells at 0.25 to 1 uM incubated for 24 hrs by Western blotting method. The format is functional, cell-based. In outline: (§1)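 Cells (1 x 10^6) grown 24 h in 6 cm dishes, then exposed in duplicate for 24 h to 0.25, 0.5 or 1 µM compound, with or without PTIO. Lysates (20 µg/lane) were run on 7.5% SDS-PAGE, blotted to PVDF and blocked in 5% milk. HRP secondaries with ECL detection; bands quantified by densitometry against β-actin or GAPDH. Three separate experiments, mean ± SD.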
On the technique in general: Immunoblotting shows a protein as a band on a membrane.

For series [5], the system named is HCT-8. The series is described as follows: Inhibition of P-gp protein expression in FU-resistant human HCT8 cells at 1 uM in presence of NO scavenger carboxy-PTIO incubated for 24 hrs by Western blotting method. The format is functional, cell-based. In outline: as §1
In series [6] the test system is HCT-8. Description: Inhibition of BCRP protein expression in FU-resistant human HCT8 cells at 1 uM in presence of NO scavenger carboxy-PTIO incubated for 24 hrs by Western blotting method. The format is functional, cell-based. The procedure, abridged: as §1
The target in series [7] is ATP-dependent translocase ABCB1 (Homo sapiens, UniProt P08183). Description: Induction of nitrosylation of P-gp protein in FU-resistant human HCT8 cells at 0.25 to 1 uM incubated for 24 hrs by Western blotting method. Type of series: cell-based. To be noted: hct-8, 24 h. The procedure, abridged:
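HCT-8/5-FU cells (1 × 10^6) treated in duplicate for 24 h with 0.25, 0.5 or 1 µM test compound or 1 µM reference, with or without PTIO. Lysates immunoprecipitated overnight at 4 °C with anti-nitrotyrosine antibody on protein G beads. Eluates blotted with specific anti-Pgp, anti-MRP1 or anti-BCRP antibodies and quantified by densitometry. Mean ± SD of three experiments.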

Series [8] can be described thus: Toxicity in female ICR mouse assessed as mouse mortality at 2.38 x 10^3 umol/kg administered as single dose via oral gavage measured up to 14 days post treatment. Type of series: organism-based. To be noted: in vivo. In outline:
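Female or male adult ICR mice, 10 per sex group, were randomised and given a single oral gavage dose of 2,000 mg/kg in cremophor-EL/DMSO/PBS (1:1:8). Total mortality was recorded over days 1–14, and body weight on days 0, 7 and 14 as mean ± SD.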

The test system of series [9] is Mus musculus. Description: Toxicity in male ICR mouse assessed as body weight level at 2.38 x 10^3 umol/kg administered as single dose via oral gavage measured on day 14 post treatment (reference value: 19.5 +/- 0.85 g). Type of series: organism-based. To be noted: in vivo.
The subject of series [10] is Mus musculus. The series is described as follows: Toxicity in nude BALB/c mouse xenografted with FU-resistant human HCT8 cells assessed as body weight level at 35.7 umol/kg administered as via oral gavage daily for 21 days (reference value: 21.1 +/- 1.5 g). Type of series: organism-based, HCT-8. To be noted: in vivo, 504 h. In outline: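 Male BALB/c nude mice, 6-8 weeks old, inoculated s.c. in right flank with HCT-8/5-FU cells (2 × 10^6/mouse). Once tumors reached 180-200 mm3 (9-11 days post-implantation), mice were randomized and dosed by gavage daily for 21 consecutive days in cremophor-EL/DMSO/PBS (1:1:8) (vehicle alone 0.2 mL). Body weights recorded on day 1 and day 21. Organ size, color and weights were inspected for liver, kidney, lung and heart. n = 8 per group; mean ± SD.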

The subject of series [11] is Mus musculus. The series is described as follows: Toxicity in nude BALB/c mouse xenografted with FU-resistant human HCT8 cells assessed as abnormal color changes in lung at 17.8 to 35.7 umol/kg administered as via oral gavage daily for 21 days. The format is organism-based, HCT-8. To be noted: in vivo, 504 h. In outline:
(§2)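 Male BALB/c nude mice aged 6-8 weeks, implanted s.c. in the right flank with HCT-8/5-FU cells (2 × 10^6). Once tumors reached 180-200 mm3 (days 9-11), randomized to daily gavage for 21 days in cremophor-EL/DMSO/PBS (1:1:8), 0.2 mL. At the end, liver, kidney, lung and heart checked for size, colour and weight. n = 8 per group.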

In series [12] the test system is Mus musculus. The series is described as follows: Toxicity in nude BALB/c mouse xenografted with FU-resistant human HCT8 cells assessed as abnormal size changes in kidney at 17.8 to 35.7 umol/kg administered as via oral gavage daily for 21 days. The format is organism-based, HCT-8. To be noted: in vivo, 504 h. In outline: as §2
Series [13] relates to Mus musculus. Description: Toxicity in nude BALB/c mouse xenografted with FU-resistant human HCT8 cells assessed as abnormal weight changes in liver at 17.8 to 35.7 umol/kg administered as via oral gavage daily for 21 days. To be noted: in vivo, 504 h. The format is organism-based, HCT-8. The procedure, abridged:
as §2

In series [14] the test system is Mus musculus. Description: Toxicity in nude BALB/c mouse xenografted with FU-resistant human HCT8 cells assessed as abnormal weight changes in kidney at 17.8 to 35.7 umol/kg administered as via oral gavage daily for 21 days. Type of series: organism-based, HCT-8. To be noted: in vivo, 504 h. In outline: as §2
The subject of series [15] is Mus musculus. Description: Toxicity in nude BALB/c mouse xenografted with FU-resistant human HCT8 cells assessed as abnormal weight changes in heart at 59.4 umol/kg administered as via oral gavage daily for 21 days. Type of series: organism-based, HCT-8. To be noted: in vivo, 504 h. The procedure, abridged:
as §2

The target of series [16] is RAC-alpha serine/threonine-protein kinase (Homo sapiens) (UniProt P31749). The series is described as follows: Inhibition of AKT protein phosphorylation in human HCT8 cells at 1 uM incubated for 24 hrs by Western blotting method. The format is cell-based. To be noted: HCT-8. In outline: as §1
RAC-alpha serine/threonine-protein kinase (Homo sapiens), sequence (P31749 whole entry): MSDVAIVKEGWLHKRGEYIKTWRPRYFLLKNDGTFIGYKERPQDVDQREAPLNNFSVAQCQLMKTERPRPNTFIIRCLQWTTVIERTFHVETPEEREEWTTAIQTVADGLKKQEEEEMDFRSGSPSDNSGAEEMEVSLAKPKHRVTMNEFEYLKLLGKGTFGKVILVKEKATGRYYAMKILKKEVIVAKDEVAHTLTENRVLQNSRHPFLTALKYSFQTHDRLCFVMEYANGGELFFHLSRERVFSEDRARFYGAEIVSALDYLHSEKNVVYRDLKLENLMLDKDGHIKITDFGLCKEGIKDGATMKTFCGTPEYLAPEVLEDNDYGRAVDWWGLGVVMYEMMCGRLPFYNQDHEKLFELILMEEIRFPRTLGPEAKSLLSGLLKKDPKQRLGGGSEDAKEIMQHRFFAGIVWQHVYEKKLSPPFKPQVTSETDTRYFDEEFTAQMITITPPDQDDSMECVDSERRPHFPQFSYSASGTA
Series [17] deals with HCT-8. Description: Inhibition of MRP1 protein expression in FU-resistant human HCT8 cells at 1 uM incubated for 24 hrs by Western blotting method. The format is functional, cell-based. In outline:
as §1

Series [18] relates to HCT-8. The series is described as follows: Inhibition of BCRP protein expression in FU-resistant human HCT8 cells at 1 uM incubated for 24 hrs by Western blotting method. The format is functional, cell-based. In outline: as §1
The subject of series [19] is Mus musculus. The series is described as follows: Toxicity in nude BALB/c mouse xenografted with FU-resistant human HCT8 cells assessed as abnormal color changes in liver at 59.4 umol/kg administered as via oral gavage daily for 21 days. Type of series: organism-based, HCT-8. To be noted: in vivo, 504 h. In outline:
as §2

In series [20] the test system is Mus musculus. Description: Toxicity in nude BALB/c mouse xenografted with FU-resistant human HCT8 cells assessed as abnormal size changes in kidney at 59.4 umol/kg administered as via oral gavage daily for 21 days. The format is organism-based, HCT-8. To be noted: in vivo, 504 h. The procedure, abridged:
as §2

ATP-dependent translocase ABCB1, sequence (P08183 whole entry): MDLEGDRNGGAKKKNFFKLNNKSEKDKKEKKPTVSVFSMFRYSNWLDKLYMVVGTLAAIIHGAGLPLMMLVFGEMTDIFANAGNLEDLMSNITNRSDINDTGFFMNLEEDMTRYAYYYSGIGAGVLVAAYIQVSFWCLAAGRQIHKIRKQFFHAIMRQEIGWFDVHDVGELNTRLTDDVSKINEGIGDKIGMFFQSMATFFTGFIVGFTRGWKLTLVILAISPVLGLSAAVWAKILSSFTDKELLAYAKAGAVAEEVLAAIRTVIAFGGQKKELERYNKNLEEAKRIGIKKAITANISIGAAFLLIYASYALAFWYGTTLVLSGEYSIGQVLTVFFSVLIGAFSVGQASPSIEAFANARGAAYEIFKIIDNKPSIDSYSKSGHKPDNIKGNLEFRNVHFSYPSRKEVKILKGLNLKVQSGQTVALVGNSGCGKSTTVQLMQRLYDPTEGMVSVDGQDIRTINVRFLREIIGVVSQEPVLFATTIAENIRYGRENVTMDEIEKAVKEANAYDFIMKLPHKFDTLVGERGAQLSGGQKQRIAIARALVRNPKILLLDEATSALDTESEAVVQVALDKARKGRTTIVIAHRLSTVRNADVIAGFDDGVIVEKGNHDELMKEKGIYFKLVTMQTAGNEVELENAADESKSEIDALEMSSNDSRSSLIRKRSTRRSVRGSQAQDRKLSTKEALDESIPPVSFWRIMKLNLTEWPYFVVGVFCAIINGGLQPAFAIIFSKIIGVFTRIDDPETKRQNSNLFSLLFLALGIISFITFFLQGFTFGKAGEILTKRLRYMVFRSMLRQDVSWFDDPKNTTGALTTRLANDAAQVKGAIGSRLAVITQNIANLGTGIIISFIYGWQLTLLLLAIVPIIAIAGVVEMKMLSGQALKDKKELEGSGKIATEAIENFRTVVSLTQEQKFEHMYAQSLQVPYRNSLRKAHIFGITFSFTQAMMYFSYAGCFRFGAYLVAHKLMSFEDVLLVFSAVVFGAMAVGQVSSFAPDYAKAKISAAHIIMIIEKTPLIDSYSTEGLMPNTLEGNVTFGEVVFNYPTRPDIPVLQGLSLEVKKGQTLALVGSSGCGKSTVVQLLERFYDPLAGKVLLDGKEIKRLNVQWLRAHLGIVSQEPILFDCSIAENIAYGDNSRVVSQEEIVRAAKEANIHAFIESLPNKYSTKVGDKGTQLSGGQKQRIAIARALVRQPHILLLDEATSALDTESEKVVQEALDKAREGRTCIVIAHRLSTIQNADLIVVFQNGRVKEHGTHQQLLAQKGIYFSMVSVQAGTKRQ

`CC1(C)CC[C@]2(C(=O)NCC(=O)OCC#CCOc3no[n+]([O-])c3S(=O)(=O)c3ccccc3)CC[C@]3(C)[C@H](C(=O)C=C4[C@@]5(C)C=C(C#N)C(=O)C(C)(C)[C@@H]5CC[C@]43C)[C@@H]2C1`: the inhibition result in [1], in series [2], in series [5] and in series [6] was “inactive” each time. Besides, in [3], the outcome was inactive. In addition, the inhibition result in [4] is “Dose-dependent effect”. The Activity entry in series [7] is reported as “Dose-dependent effect”; in [9], 31.9 g; in series [10] it was 16.7 g; in series [11], “Non-toxic”; in series [12], “Non-toxic”; in [13], “Non-toxic”. The Activity entry in series [14] is reported as “Non-toxic”. Further, the mortality at 336 h in series [8] is 0%.
Regarding `COC(=O)[C@]12CCC(C)(C)C[C@H]1[C@H]1C(=O)C=C3[C@@]4(C)C=C(C#N)C(=O)C(C)(C)[C@@H]4CC[C@@]3(C)[C@]1(C)CC2` [BARDOXOLONE METHYL], the Activity result in series [15], in series [19] and in series [20] was “Non-toxic” each time. In addition, the inhibition entry in series [16] is “Active”. In addition, the inhibition result in series [17] and in [18] was “inactive” in each case.
